ChEMBL document CHEMBL5046221, “Identification of Pyrimidine-Based Lead Compounds for Understudied Kinases Implicated in Driving Neurodegeneration” (J Med Chem, 2022)
pIC50: −log10 of the molar value.

Tests used:
[1] = biological target: T1, Serine/threonine-protein kinase 17A (Homo sapiens, UniProt Q9UEE5); experiment: Displacement of tracer K9 from NLuc fused DRAK1 (unknown origin) expressed in HEK293 cells by NanoBRET assay; format: cell-based
T1 sequence (Q9UEE5 whole entry): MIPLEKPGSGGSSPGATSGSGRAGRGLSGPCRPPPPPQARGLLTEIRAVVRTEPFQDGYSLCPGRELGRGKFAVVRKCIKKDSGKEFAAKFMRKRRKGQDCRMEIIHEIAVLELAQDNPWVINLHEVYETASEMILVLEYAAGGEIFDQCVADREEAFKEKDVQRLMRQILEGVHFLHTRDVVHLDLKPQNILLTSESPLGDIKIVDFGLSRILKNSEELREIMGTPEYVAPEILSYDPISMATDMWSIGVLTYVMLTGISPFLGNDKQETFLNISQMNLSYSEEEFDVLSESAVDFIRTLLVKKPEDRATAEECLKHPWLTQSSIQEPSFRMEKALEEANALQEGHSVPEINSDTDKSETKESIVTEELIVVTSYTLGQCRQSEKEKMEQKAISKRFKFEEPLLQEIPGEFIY

[2] = Inhibition of human TTBK1 (1 to 479 residues) using Casein as substrate measured after 40 mins in presence of [gamma33P]ATP by scintillation counting method
Outline: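 Eurofins radiometric kinase assay run at ATP equal to Km for each kinase. 9-point dose–response in duplicate gives the IC50.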

[3] = Kinetic solubility of compound in PBS at pH 7.4 incubated for 24 hrs by chemiluminscent nitrogen detection method; format: physicochemical; details: buffer, pH 7.4, 24 h
Outline: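 Filtrates were quantified by total chemiluminescent nitrogen determination against a calibration curve, with correction for background nitrogen from DMSO and medium.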

[4] = biological target: Aurora kinase B (Homo sapiens) (UniProt Q96GD4); experiment: Inhibition of full length recombinant human AURKB using AKRRRLSSLRA as substrate at 1 uM incubated for 40 mins in presence of [gamma-33P-ATP] by radiometric scintillation assay relative to control
Aurora kinase B (Homo sapiens), sequence (Q96GD4 whole entry): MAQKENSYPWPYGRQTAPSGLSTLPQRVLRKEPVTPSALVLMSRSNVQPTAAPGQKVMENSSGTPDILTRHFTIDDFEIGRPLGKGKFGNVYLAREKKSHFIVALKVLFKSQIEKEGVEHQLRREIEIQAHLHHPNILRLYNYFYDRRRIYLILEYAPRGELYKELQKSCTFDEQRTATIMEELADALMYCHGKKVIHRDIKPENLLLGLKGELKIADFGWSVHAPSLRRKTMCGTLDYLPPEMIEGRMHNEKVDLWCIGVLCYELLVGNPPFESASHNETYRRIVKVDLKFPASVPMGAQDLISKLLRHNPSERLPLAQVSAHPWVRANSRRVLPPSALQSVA
Outline: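 Eurofins radiometric kinase assay with ATP at Km for each kinase. Compound was tested at a single 1 μM concentration in duplicate, and the result is reported as percent of control.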

[5] = biological target: MAP/microtubule affinity-regulating kinase 3 (Homo sapiens, UniProt P27448); experiment: Displacement of tracer K9 from NLuc fused MARK3 (unknown origin) expressed in HEK293 cells by NanoBRET assay; format: cell-based
MAP/microtubule affinity-regulating kinase 3, sequence (P27448 whole entry, the tested form may be a part): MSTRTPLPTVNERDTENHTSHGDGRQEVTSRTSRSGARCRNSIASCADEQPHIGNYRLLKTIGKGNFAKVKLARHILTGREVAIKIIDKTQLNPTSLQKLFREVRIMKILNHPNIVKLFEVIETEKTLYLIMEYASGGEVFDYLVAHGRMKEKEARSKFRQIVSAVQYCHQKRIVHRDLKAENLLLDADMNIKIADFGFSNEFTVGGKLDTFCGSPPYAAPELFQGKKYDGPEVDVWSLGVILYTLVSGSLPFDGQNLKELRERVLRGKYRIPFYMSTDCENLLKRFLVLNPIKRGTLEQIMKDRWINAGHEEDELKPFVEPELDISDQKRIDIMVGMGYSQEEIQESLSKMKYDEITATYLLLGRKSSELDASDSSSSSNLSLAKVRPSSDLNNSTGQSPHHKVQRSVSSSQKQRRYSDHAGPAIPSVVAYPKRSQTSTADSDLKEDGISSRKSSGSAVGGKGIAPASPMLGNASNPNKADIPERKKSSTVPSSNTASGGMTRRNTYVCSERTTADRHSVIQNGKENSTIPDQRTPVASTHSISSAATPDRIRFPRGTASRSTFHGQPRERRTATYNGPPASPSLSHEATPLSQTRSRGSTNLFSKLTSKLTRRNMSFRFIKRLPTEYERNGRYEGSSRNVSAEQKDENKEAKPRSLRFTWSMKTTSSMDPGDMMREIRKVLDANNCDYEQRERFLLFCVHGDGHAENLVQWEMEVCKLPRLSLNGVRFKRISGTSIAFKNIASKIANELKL

[6] = biological target: T2, MAP/microtubule affinity-regulating kinase 4 (Homo sapiens, UniProt Q96L34); experiment: Displacement of tracer K5 from NLuc fused MARK4 (unknown origin) expressed in HEK293 cells by NanoBRET assay; format: cell-based
T2 sequence (Q96L34 whole entry): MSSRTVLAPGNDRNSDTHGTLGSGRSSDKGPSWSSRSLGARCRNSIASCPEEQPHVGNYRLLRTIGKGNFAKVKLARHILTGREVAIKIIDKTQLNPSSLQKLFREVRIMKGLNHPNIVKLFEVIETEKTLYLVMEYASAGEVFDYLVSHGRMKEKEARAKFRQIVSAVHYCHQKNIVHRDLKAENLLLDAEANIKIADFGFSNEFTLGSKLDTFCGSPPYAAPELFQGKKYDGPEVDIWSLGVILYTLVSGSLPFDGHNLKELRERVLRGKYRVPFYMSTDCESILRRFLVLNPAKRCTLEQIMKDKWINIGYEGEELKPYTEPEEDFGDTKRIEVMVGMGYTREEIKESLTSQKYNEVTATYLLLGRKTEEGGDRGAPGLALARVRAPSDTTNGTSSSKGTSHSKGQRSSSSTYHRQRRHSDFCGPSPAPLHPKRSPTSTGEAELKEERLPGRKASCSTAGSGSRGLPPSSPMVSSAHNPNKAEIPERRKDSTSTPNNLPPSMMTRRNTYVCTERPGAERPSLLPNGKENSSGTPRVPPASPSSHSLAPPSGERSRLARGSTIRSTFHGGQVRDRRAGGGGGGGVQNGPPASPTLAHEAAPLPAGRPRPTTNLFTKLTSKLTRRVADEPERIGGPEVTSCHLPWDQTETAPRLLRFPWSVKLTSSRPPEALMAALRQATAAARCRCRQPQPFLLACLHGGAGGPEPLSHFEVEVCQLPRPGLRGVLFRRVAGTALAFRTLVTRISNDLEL

[7] = Effective permeability in PBS at 7.4 incubated for 5 hrs by PAMPA analysis; format: ADME; details: pH 7.4, 5 h
Outline: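 PAMPA: DMSO stocks were diluted in PBS pH 7.4 and placed in the donor compartment, with PBS pH 7.4 in the acceptor, for 5 h. Both compartments were quantified by CLND against a calibration curve, with background nitrogen correction. Effective permeability was calculated from donor and acceptor concentrations using measured rather than assumed solubility.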

[8] = biological target: T3, NUAK family SNF1-like kinase 1 (Homo sapiens, UniProt O60285); experiment: Inhibition of recombinant human ARK5 (2 to end residues) using KKKVSRSGLYRSPSMPENLNRPR as substrate incubated for 40 mins in presence of [gamma-33ATP] by scintillation counting based radiometry assay
T3 sequence (O60285 whole entry): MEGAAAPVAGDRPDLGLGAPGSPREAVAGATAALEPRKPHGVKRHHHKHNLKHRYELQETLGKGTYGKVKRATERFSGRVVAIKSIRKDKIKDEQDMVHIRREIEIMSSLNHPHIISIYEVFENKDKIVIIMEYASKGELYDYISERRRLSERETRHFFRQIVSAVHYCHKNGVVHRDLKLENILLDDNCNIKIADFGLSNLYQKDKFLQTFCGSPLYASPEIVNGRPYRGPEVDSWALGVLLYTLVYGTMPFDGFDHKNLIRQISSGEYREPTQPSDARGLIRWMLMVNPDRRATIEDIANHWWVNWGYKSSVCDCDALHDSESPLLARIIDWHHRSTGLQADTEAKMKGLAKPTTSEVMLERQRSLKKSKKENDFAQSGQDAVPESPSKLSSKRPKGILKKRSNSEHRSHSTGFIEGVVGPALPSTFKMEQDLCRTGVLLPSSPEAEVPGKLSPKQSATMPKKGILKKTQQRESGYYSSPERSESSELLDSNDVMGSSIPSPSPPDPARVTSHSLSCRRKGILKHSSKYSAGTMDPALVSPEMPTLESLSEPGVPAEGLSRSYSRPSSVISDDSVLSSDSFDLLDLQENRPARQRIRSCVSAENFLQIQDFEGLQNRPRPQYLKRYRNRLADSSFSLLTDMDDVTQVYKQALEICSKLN
Outline: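 Eurofins radiometric enzymatic assay with ATP at Km for each kinase. IC50 was derived from a 9-point dose–response curve run in duplicate.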

For `NS(=O)(=O)c1ccc(CNc2nc(Nc3cccc(CN4CCOCC4)c3)ncc2C2CC2)cc1`, the pIC50 [1] was under 5.00, the pIC50 [2] was 6.73 and the Kinetic_solubility [3] was 118.7 µM. For the same compound, the % control [4] was 51%, the pIC50 [5] was under 5.00 and the pIC50 [6] was under 5.00. The Peff [7] was 7.09 10^-7 cm/s.
Compound `NS(=O)(=O)c1ccc(CNc2nc(Nc3cccc(CN4CCOCC4)c3)ncc2Br)cc1` has a pIC50 [1] of under 5.00, a pIC50 [2] of 7.18 and a pIC50 [8] of 6.77. It also gave a Kinetic solubility [3] of 4.7 µM, a % control [4] of 7% and a pIC50 [5] of under 5.00. For the same compound, the pIC50 [6] was under 5.00 and the Peff ([7]; BLD = below limit of detection) was “Bld”.
Compound `NS(=O)(=O)c1ccc(CNc2nc(Nc3cccc(NC(=O)N4CCCC4)c3)ncc2Br)cc1` has a pIC50 [1] of under 5.00, a pIC50 [2] of 6.72 and a pIC50 [8] of 6.50. It also gave a Kinetic_solubility [3] of 20 µM, a % control [4] of 6% and a pIC50 [5] of under 5.00. The pIC50 [6] was under 5.00 and the Peff ([7]; BLD = below limit of detection) was “Bld”.
Compound `c1cc(CN2CCOCC2)cc(Nc2nccc(NCCc3cnc[nH]3)n2)c1` has a pIC50 [1] of under 5.00, a pIC50 [8] of 6.75 and a Kinetic solubility [3] of 200 µM. For the same compound, the % control [4] was 5%, the pIC50 [5] was under 5.00 and the pIC50 [6] was under 5.00. The Peff [7] was 1.66 10^-7 cm/s.
